From ChEMBL document CHEMBL1914309, “Binding of isoxazole and pyrazole derivatives of curcumin with the activator binding domain of novel protein kinase C” (Bioorg Med Chem, 2011)

How the values were obtained:
[1] = target: T1, Protein kinase C epsilon type (Homo sapiens, UniProt Q02156); assay: Binding affinity to PKCepsilon C1B subdomain after 1 hr by fluorescence quenching analysis
T1 sequence (Q02156 whole entry): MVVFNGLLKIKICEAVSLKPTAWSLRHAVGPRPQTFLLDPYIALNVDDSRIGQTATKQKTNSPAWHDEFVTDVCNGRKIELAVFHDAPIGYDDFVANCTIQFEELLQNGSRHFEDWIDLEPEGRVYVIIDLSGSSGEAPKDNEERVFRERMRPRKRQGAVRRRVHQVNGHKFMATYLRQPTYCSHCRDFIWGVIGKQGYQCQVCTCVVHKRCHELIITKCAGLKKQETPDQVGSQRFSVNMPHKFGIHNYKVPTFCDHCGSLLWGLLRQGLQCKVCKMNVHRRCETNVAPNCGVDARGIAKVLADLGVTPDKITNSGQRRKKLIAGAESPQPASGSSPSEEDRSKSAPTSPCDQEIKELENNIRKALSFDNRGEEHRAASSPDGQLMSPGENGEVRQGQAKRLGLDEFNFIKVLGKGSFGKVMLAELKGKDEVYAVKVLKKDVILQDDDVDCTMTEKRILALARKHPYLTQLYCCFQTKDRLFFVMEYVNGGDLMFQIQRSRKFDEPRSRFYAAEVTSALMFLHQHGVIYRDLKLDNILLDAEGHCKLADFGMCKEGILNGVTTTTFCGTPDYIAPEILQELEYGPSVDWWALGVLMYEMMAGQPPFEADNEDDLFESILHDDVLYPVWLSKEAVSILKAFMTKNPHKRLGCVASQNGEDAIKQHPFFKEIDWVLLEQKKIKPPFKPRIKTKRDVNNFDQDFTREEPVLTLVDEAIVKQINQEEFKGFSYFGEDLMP
Procedure, shortened: (§1)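 Purified C1B subdomain of PKC delta, epsilon or theta was titrated with ligand in 50 mM Tris, 150 mM NaCl, 2 mM DTT, ZnSO4, pH 7.2, at 25 °C. Intrinsic fluorescence was excited at 280 nm and emission recorded from 300–550 nm. (F0−F)/F at 350 nm was plotted against ligand concentration, and the curve was fitted to a modified Hill equation to give EC50 and Hill coefficient.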

[2] = target: Protein kinase C theta type (Homo sapiens, UniProt Q04759); assay: Binding affinity to PKCtheta C1B subdomain after 1 hr by fluorescence quenching analysis; procedure, shortened: as §1
[3] = Selectivity ratio of EC50 for PKCepsilon C1B subdomain to EC50 for PKCtheta C1B subdomain
Procedure, shortened: (§2)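 Ratios of EC50 values, each taken from a modified-Hill fit of intrinsic tryptophan/tyrosine fluorescence quenching (excitation 280 nm, read at 350 nm) of the C1B subdomains in Tris/NaCl/DTT/ZnSO4 buffer, pH 7.2, at 25 °C.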

[4] = target: Protein kinase C delta type (Homo sapiens, UniProt Q05655); assay: Binding affinity to PKCdelta C1B subdomain after 1 hr by fluorescence quenching analysis; procedure, shortened: as §1
[5] = Selectivity ratio of EC50 for PKCdelta C1B subdomain to EC50 for PKCtheta C1B subdomain; procedure, shortened: as §2
[6] = Solubility of the compound; type: physicochemical

Sequence of Protein kinase C theta type (Q04759 whole entry): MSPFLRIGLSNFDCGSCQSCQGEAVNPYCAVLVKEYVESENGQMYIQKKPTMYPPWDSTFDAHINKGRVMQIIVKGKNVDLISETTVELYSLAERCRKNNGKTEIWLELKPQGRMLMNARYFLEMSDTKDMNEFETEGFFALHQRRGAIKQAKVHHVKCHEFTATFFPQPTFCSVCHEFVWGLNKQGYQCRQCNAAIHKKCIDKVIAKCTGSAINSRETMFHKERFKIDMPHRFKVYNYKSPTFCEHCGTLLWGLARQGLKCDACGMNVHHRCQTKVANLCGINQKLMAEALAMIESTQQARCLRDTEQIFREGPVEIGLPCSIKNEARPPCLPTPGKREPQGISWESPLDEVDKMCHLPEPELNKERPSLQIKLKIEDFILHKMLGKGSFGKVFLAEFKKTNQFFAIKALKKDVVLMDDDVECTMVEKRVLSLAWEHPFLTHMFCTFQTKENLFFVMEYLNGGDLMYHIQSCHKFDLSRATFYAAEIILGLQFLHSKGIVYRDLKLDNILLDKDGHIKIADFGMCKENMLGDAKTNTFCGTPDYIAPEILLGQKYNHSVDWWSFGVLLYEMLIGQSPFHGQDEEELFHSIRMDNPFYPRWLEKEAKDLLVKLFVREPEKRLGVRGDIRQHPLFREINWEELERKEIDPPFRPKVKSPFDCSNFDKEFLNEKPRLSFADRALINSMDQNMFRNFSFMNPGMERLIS
Sequence of Protein kinase C delta type (Q05655 whole entry): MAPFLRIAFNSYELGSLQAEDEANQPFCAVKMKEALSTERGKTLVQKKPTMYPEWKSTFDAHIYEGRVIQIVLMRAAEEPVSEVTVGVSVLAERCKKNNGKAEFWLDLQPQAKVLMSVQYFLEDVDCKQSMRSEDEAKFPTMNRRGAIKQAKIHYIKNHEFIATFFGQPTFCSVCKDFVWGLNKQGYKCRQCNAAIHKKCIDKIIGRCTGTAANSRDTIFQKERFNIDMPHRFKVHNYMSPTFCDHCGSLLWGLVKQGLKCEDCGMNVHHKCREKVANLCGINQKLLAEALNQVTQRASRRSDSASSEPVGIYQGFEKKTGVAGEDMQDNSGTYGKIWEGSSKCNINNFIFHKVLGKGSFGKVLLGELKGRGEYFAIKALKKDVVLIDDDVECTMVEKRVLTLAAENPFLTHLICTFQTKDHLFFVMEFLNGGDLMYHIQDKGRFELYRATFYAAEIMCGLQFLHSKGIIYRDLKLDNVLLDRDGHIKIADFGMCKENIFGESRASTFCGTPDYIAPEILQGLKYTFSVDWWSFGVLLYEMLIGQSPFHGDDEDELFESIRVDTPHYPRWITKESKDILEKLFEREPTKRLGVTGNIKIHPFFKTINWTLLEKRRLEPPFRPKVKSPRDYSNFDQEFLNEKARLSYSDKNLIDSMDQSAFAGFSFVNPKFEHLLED

SMILES	EC50 [1]	EC50 [2]	Ratio EC50 [3]	EC50 [4]	Ratio EC50 [5]	solubility [6]
COc1cc(/C=C/c2cc(/C=C/c3ccc(O)c(OC)c3)[nH]n2)ccc1O [CURCUMIN PYRAZOLE]	18.8 µM	7.25 µM	2	15 µM	2	–
CCCCCCCCOc1ccc(/C=C/c2cc(/C=C/c3ccc(OCCCCCCCC)c(OC)c3)on2)cc1OC	–	–	–	–	–	Insoluble
CCCCOc1ccc(/C=C/c2cc(/C=C/c3ccc(OCCCC)c(OC)c3)on2)cc1OC	23.4 µM	7.14 µM	–	25.2 µM	–	–

Results, then the molecule that gave them:

EC50 [1]	EC50 [2]	Ratio EC50 [3]	EC50 [4]	Ratio EC50 [5]	solubility [6]	SMILES
11.8 µM	3.16 µM	3	11.5 µM	3	–	COc1cc(/C=C/c2cc(/C=C/c3ccc(O)c(OC)c3)on2)ccc1O
16.1 µM	15.8 µM	–	21.6 µM	–	–	CCCCOc1ccc(/C=C/c2cc(/C=C/c3ccc(O)c(OC)c3)n[nH]2)cc1OC
